In ChEMBL document CHEMBL3616436, “Synthesis, cytotoxicity and antimicrobial activity of thiourea derivatives incorporating 3-(trifluoromethyl)phenyl moiety” (Eur J Med Chem, 2015):
Converted amounts (≈) assume the structure as drawn. The source made the active and inactive calls. The calls are words filed in the database; no cut-off is given here.

Legend:
Bacillus subtilis = experiment: Antimicrobial activity against Bacillus subtilis ATCC 6633 at 400 ug after 18 hrs by disc-diffusion method; assay type: functional; details: ATCC 6633, 18 h, read-out: IZ
How it was run: (§1)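 Disc diffusion on Mueller-Hinton II agar per CLSI; 9 mm paper discs loaded with 400 µg compound from DMSO solution, dried, placed on agar; growth inhibition zone diameter read after 18 h at 35°C.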

[1] = Cytotoxicity against BHK cells assessed as cell viability after 48 to 96 hrs by MTT assay; assay type: cell-based, Mesocricetus auratus; details: hamster
Staphylococcus aureus [2] = experiment: Antimicrobial activity against Staphylococcus aureus ATCC 25923 at 400 ug after 18 hrs by disc-diffusion method; assay type: functional; details: ATCC 25923, 18 h, read-out: IZ; how it was run: as §1
Staphylococcus aureus [3] = experiment: Antimicrobial activity against Staphylococcus aureus NCTC 4163 after 18 hrs by twofold serial microdilution method; assay type: functional; details: NCTC 4163, 18 h
Poliovirus 1 = experiment: Antiviral activity against Poliovirus type 1 ATCC VR-1562 infected in African green monkey Vero 76 cells assessed as reduction of virus-plaque formation after 2 days by crystal violet staining; assay type: functional, organism-based; details: Enterovirus C, ATCC VR-1562, Vero, 48 h
[4] = test system: Mycobacterium tuberculosis; experiment: Antimycobacterial activity against Mycobacterium tuberculosis H37Rv ATCC 25618; assay type: functional
How it was run: (§2)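 Classical test-tube successive-dilution method in Youmans' modification of Proskauer and Beck liquid medium with 10% bovine serum. Inoculum came from 14-day cultures. DMSO stock was 10 mg/mL, diluted geometrically in medium. Tubes were incubated at 37 °C. Concentrations tested were 3.1, 6.2, 12.5, 25, 50 and 100 µg/ml. MIC is the minimum concentration inhibiting growth relative to compound-free tubes.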

Staphylococcus aureus [5] = experiment: Antimicrobial activity against Staphylococcus aureus ATCC 6538 after 18 hrs by twofold serial microdilution method; assay type: functional; details: ATCC 6538, 18 h
Staphylococcus aureus [6] = experiment: Antimicrobial activity against Staphylococcus aureus ATCC 29213 after 18 hrs by twofold serial microdilution method; assay type: functional; details: ATCC 29213, 18 h
Staphylococcus aureus [7] = experiment: Antimicrobial activity against Staphylococcus aureus NCTC 4163 at 400 ug after 18 hrs by disc-diffusion method; assay type: functional; details: NCTC 4163, 18 h, read-out: IZ; how it was run: as §1
Micrococcus luteus [8] = experiment: Antimicrobial activity against Micrococcus luteus ATCC 9341 at 400 ug after 18 hrs by disc-diffusion method; assay type: functional; details: ATCC 9341, 18 h, read-out: IZ; how it was run: as §1
Staphylococcus aureus [9] = experiment: Antimicrobial activity against Staphylococcus aureus ATCC 6538 at 400 ug after 18 hrs by disc-diffusion method; assay type: functional; details: ATCC 6538, 18 h, read-out: IZ; how it was run: as §1
[10] = test system: Mycobacterium tuberculosis; experiment: Antimycobacterial activity against drug-sensitive Mycobacterium tuberculosis Spec. 192; assay type: functional; how it was run: as §2
Enterococcus faecalis = experiment: Antimicrobial activity against Enterococcus faecalis ATCC 29212 at 400 ug after 18 hrs by disc-diffusion method; assay type: functional; how it was run: as §1
Vaccinia virus = experiment: Antiviral activity against Human Vaccinia virus ATCC VR-1549 infected in African green monkey Vero 76 cells assessed as reduction of virus-plaque formation after 3 days by crystal violet staining; assay type: functional, organism-based; details: Orthopoxvirus vaccinia, ATCC VR-1549, Vero, 72 h
Yellow fever virus = experiment: Antiviral activity against Yellow fever virus 17D infected in BHK cells assessed as protection against virus-induced cytopathogenicity after 3 to 4 days by MTT assay; assay type: functional, cell-based
Human alphaherpesvirus 1 = experiment: Antiviral activity against Human herpesvirus 1 KOS ATCC VR-1493 infected in African green monkey Vero 76 cells assessed as reduction of virus-plaque formation after 3 days by crystal violet staining; assay type: functional, organism-based; details: Human alphaherpesvirus 1, KOS ATCC VR1493, Vero, 72 h
How it was run: (§3)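 Plaque reduction: Vero-76 at 2x10^5 cells/well grown to confluent monolayers, infected 2 h at 50–100 PFU/well; after removing unadsorbed virus, overlay of D-MEM, 1% inactivated FBS, 0.75% methylcellulose with or without serial compound dilutions; 3 days at 37°C, fixed and stained with crystal violet in 50% ethanol, plaques counted; EC50 by linear regression.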

[11] = test system: Human immunodeficiency virus 1; experiment: Antiviral activity against HIV1 3B infected in human MT4 cells assessed as protection against virus-induced cytopathogenicity by MTT assay; assay type: functional, organism-based; details: Human immunodeficiency virus 1, 3B
Staphylococcus aureus [12] = experiment: Antimicrobial activity against Staphylococcus aureus ATCC 29213 at 400 ug after 18 hrs by disc-diffusion method; assay type: functional; details: ATCC 29213, 18 h, read-out: IZ; how it was run: as §1
[13] = test system: Vesicular stomatitis virus; experiment: Antiviral activity against Vesicular stomatitis virus ATCC VR 1540 infected in African green monkey Vero 76 cells assessed as reduction of virus-plaque formation after 2 days by crystal violet staining; assay type: functional, organism-based; details: ATCC VR 1540, Vero, 48 h
[14] = Antiviral activity against Bovine viral diarrhea virus 1-NADL ATCC VR-534 infected in MDBK cells assessed as protection against virus-induced cytopathogenicity after 3 to 4 days by MTT assay; assay type: functional, cell-based; details: Bovine viral diarrhea virus isolates and strains, ATCC VR-534, MDBK
How it was run: (§4)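 Cells seeded in 96-well plates (BHK 5x10^4, MDBK 3x10^4 cells/well), grown overnight to confluence, infected at m.o.i. 0.01 (BHK for Reo-1, MDBK for BVDV); serial compound dilutions in maintenance medium with 0.5% inactivated FBS added after 1 h; viability by MTT after 3–4 days at 37°C; EC50 for 50% protection by linear regression.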

[15] = Cytotoxicity against human MT4 cells; assay type: cell-based
Coxsackievirus B5 = experiment: Antiviral activity against Human coxsackievirus B5 ATCC VR-29 infected in African green monkey Vero 76 cells assessed as reduction of virus-plaque formation after 3 days by crystal violet staining; assay type: functional, organism-based; details: Enterovirus B, ATCC VR-29, Vero, 72 h; how it was run: as §3
Staphylococcus aureus [16] = experiment: Antimicrobial activity against Staphylococcus aureus ATCC 25923 after 18 hrs by twofold serial microdilution method; assay type: functional; details: ATCC 25923, 18 h
[17] = Cytotoxicity against bovine MDBK cells assessed as cell viability after 48 to 96 hrs by MTT assay; assay type: cell-based, Bos taurus; details: cattle
[18] = test system: Staphylococcus epidermidis; experiment: Antimicrobial activity against Staphylococcus epidermidis ATCC 35984 after 18 hrs by twofold serial microdilution method; assay type: functional; details: ATCC 35984, 18 h
[19] = test system: Staphylococcus epidermidis; experiment: Antimicrobial activity against Staphylococcus epidermidis ATCC 12228 after 18 hrs by twofold serial microdilution method; assay type: functional; details: ATCC 12228, 18 h
Proteus vulgaris = experiment: Antimicrobial activity against Proteus vulgaris NCTC 4635 at 400 ug after 18 hrs by disc-diffusion method; assay type: functional; how it was run: as §1
[20] = Cytotoxicity against African green monkey Vero 76 cells assessed as cell viability after 48 to 96 hrs by crystal violet staining; assay type: cell-based; details: chlorocebus sabaeus
Enterococcus hirae = experiment: Antimicrobial activity against Enterococcus hirae ATCC 10541 at 400 ug after 18 hrs by disc-diffusion method; assay type: functional; details: ATCC 10541, 18 h, read-out: IZ; how it was run: as §1
[21] = test system: Mammalian orthoreovirus 1; experiment: Antiviral activity against Reovirus type-1 ATCC VR-214 infected in BHK cells assessed as protection against virus-induced cytopathogenicity after 3 to 4 days by MTT assay; assay type: functional, cell-based; details: Mammalian orthoreovirus 1, ATCC VR-214, BHK; how it was run: as §4
[22] = test system: Staphylococcus epidermidis; experiment: Antimicrobial activity against Staphylococcus epidermidis ATCC 12228 at 400 ug after 18 hrs by disc-diffusion method; assay type: functional; details: ATCC 12228, 18 h, read-out: IZ; how it was run: as §1
Bacillus cereus = experiment: Antimicrobial activity against Bacillus cereus ATCC 11778 at 400 ug after 18 hrs by disc-diffusion method; assay type: functional; details: ATCC 11778, 18 h, read-out: IZ; how it was run: as §1
[23] = test system: Staphylococcus epidermidis; experiment: Antimicrobial activity against Staphylococcus epidermidis ATCC 35984 at 400 ug after 18 hrs by disc-diffusion method; assay type: functional; details: ATCC 35984, 18 h, read-out: IZ; how it was run: as §1
Micrococcus luteus [24] = experiment: Antimicrobial activity against Micrococcus luteus ATCC 10240 at 400 ug after 18 hrs by disc-diffusion method; assay type: functional; details: ATCC 10240, 18 h, read-out: IZ; how it was run: as §1

Fc1ccc(NC(=S)Nc2cccc(C(F)(F)F)c2)cc1
zone of inhibition at 400 µg/disc (Bacillus subtilis): 25 mm
CC50 [1]: 26 µM
zone of inhibition at 400 µg/disc (Staphylococcus aureus [2]): 23 mm
MIC (Staphylococcus aureus [3]): 8 µg/mL (≈ 25.5 µM)
EC50 (Poliovirus 1): > 40 µM
MIC [4]: 25 µg/mL (≈ 79.5 µM)
MIC (Staphylococcus aureus [5]): 16 µg/mL (≈ 50.9 µM)
MIC (Staphylococcus aureus [6]): 16 µg/mL (≈ 50.9 µM)
zone of inhibition at 400 µg/disc (Staphylococcus aureus [7]): 27 mm
zone of inhibition at 400 µg/disc (Micrococcus luteus [8]): 28 mm
zone of inhibition at 400 µg/disc (Staphylococcus aureus [9]): 25 mm
MIC [10]: 25 µg/mL (≈ 79.5 µM)
zone of inhibition at 400 µg/disc (Enterococcus faecalis; ATCC 29212, 18 h, read-out: IZ): 20 mm
EC50 (Vaccinia virus): > 40 µM
EC50 (Yellow fever virus): > 26 µM
EC50 (Human alphaherpesvirus 1): > 40 µM
EC50 [11]: > 31 µM
zone of inhibition at 400 µg/disc (Staphylococcus aureus [12]): 25 mm
EC50 [13]: > 40 µM
EC50 [14]: > 41 µM
CC50 [15]: 31 µM
EC50 (Coxsackievirus B5): > 40 µM
MIC (Staphylococcus aureus [16]): 8 µg/mL (≈ 25.5 µM)
CC50 [17]: 41 µM
MIC [18]: 16 µg/mL (≈ 50.9 µM)
MIC [19]: 16 µg/mL (≈ 50.9 µM)
zone of inhibition at 400 µg/disc (Proteus vulgaris; NCTC 4635, 18 h, read-out: IZ): 14 mm
CC50 [20]: 40 µM
zone of inhibition at 400 µg/disc (Enterococcus hirae): 30 mm
EC50 [21]: > 26 µM
zone of inhibition at 400 µg/disc [22]: 26 mm
zone of inhibition at 400 µg/disc (Bacillus cereus): 23 mm
zone of inhibition at 400 µg/disc [23]: 25 mm
zone of inhibition at 400 µg/disc (Micrococcus luteus [24]): 28 mm

O=c1cnn([C@@H]2O[C@H](CO)[C@@H](O)[C@H]2O)c(=O)[nH]1 [6-AZAURIDINE]
CC50 [20]: 12 µM

CCNC(=S)Nc1cccc(C(F)(F)F)c1
zone of inhibition at 400 µg/disc (Bacillus subtilis): 15 mm
CC50 [1]: > 100 µM
zone of inhibition at 400 µg/disc (Staphylococcus aureus [2]): 15 mm
MIC (Staphylococcus aureus [3]): 256 µg/mL (≈ 1030 µM)
EC50 (Poliovirus 1): > 100 µM
MIC [4]: > 100 µg/mL
MIC (Staphylococcus aureus [5]): 256 µg/mL (≈ 1030 µM)
MIC (Staphylococcus aureus [6]): 256 µg/mL (≈ 1030 µM)
zone of inhibition at 400 µg/disc (Staphylococcus aureus [7]): 14 mm
zone of inhibition at 400 µg/disc (Micrococcus luteus [8]): 13 mm
zone of inhibition at 400 µg/disc (Staphylococcus aureus [9]): 14 mm
MIC [10]: > 100 µg/mL
inhibition zone (IZ) (Enterococcus faecalis): inactive
EC50 (Vaccinia virus): > 100 µM
EC50 (Yellow fever virus): > 100 µM
EC50 (Human alphaherpesvirus 1): > 100 µM
EC50 [11]: > 100 µM
zone of inhibition at 400 µg/disc (Staphylococcus aureus [12]): 19 mm
EC50 [13]: > 100 µM
EC50 [14]: > 100 µM
CC50 [15]: > 100 µM
EC50 (Coxsackievirus B5): > 100 µM
MIC (Staphylococcus aureus [16]): 128 µg/mL (≈ 516 µM)
CC50 [17]: > 100 µM
MIC [18]: 512 µg/mL (≈ 2060 µM)
MIC [19]: 256 µg/mL (≈ 1030 µM)
inhibition zone (IZ) (Proteus vulgaris): inactive
CC50 [20]: > 100 µM
zone of inhibition at 400 µg/disc (Enterococcus hirae): 13 mm
EC50 [21]: > 100 µM
zone of inhibition at 400 µg/disc [22]: 14 mm
zone of inhibition at 400 µg/disc (Bacillus cereus): 15 mm
zone of inhibition at 400 µg/disc [23]: 13 mm
zone of inhibition at 400 µg/disc (Micrococcus luteus [24]): 13 mm
